Reference: ChEMBL document CHEMBL4004822, “Thienopyrimidinone Based Sirtuin-2 (SIRT2)-Selective Inhibitors Bind in the Ligand Induced Selectivity Pocket” (J Med Chem, 2017)

What was measured:
[1] = target: T1, NAD-dependent protein deacetylase sirtuin-2 (Homo sapiens) (UniProt Q8IXJ6); assay: Inhibition of recombinant human C-terminal His-tagged SIRT2 (50 to 389 end residues) expressed in Escherichia coli at 10 uM using p53 derived (379 to 382 residues) fluorogenic peptide substrate RHKK(Ac)-AMC preincubated for 10 mins followed by substrate addition in presence of NAD+ by fluorescence assay relative to control
T1 sequence (whole entry): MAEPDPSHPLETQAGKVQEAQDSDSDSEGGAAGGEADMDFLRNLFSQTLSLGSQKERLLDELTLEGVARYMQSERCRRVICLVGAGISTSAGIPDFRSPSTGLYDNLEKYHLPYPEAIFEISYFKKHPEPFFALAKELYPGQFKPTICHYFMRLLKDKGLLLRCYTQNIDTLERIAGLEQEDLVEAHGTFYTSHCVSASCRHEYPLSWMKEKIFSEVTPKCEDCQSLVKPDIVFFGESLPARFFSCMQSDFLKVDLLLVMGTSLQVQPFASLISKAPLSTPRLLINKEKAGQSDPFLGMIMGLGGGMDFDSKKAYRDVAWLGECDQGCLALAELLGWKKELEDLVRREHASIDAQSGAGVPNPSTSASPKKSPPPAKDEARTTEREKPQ
In short: (§1)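 Two-step fluorogenic assay with p53 379–382 RHKK(Ac)-AMC. Compound (from 10 mM DMSO stock) preincubated ~10 min with human SIRT before substrate addition. Developer then releases fluorophore, read at ex 360/em 460 nm.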

[2] = target: T2, NAD-dependent protein deacetylase sirtuin-2 (Homo sapiens, UniProt Q8IXJ6); assay: Inhibition of recombinant human C-terminal His-tagged SIRT2 (50 to 389 end residues) expressed in Escherichia coli using p53 derived (379 to 382 residues) fluorogenic peptide substrate RHKK(Ac)-AMC preincubated for 10 mins followed by substrate addition in presence of NAD+ by fluorescence assay; in short: as §1
T2 sequence (Q8IXJ6 whole entry): T1 sequence (whole entry)

Compound	inhibition [1] [%]	IC50 [2] [µM]
COc1ccc(Cn2cnc3sc4c(c3c2=O)CCC(NC2CCOCC2)C4)c2ccccc12 (configuration not stated)	81	5.06
O=c1c2c3c(sc2ncn1Cc1cccc2ccccc12)CC(NCc1cccnc1)CC3 (configuration not stated)	89	2.99
O=c1c2c3c(sc2ncn1Cc1cccc2cccnc12)CC(NCc1ccccc1Cl)CC3 (configuration not stated)	85	3.8
COc1ccccc1Cn1cnc2sc3c(c2c1=O)CCC(NCC1CCCCC1)C3 (configuration not stated)	79	9.18
COc1ccc2ccccc2c1Cn1cnc2sc(CCNC3CCOCC3)c(C)c2c1=O	68	8.15
O=c1c2c3c(sc2ncn1Cc1cccc(-c2ccccc2)c1)CC(NCCC1CCCCC1)CC3 (configuration not stated)	90	3.74
COc1ccccc1CNC1CCc2c(sc3ncn(Cc4c(OC)ccc5ccccc45)c(=O)c23)C1 (configuration not stated)	89	2.24
COc1ccc2ccccc2c1Cn1cnc2sc3c(c2c1=O)CCC(NCc1ccccc1)C3 (configuration not stated)		21.1
COc1ccccc1Cn1cnc2sc3c(c2c1=O)CCC(NCc1ccco1)C3 (configuration not stated)	43	
COc1ccc2ccccc2c1Cn1cnc2sc(CCNCC3CCOC3)c(C)c2c1=O (configuration not stated)	65	
COc1ccc2ccccc2c1Cn1cnc2sc(CCNCc3ccc(C#N)cc3)c(C)c2c1=O	51	
O=c1c2c3c(sc2ncn1Cc1cccc2ccccc12)CC(NCc1cccc(Cl)c1)CC3 (configuration not stated)	60	
N#Cc1ccc(CNC2CCc3c(sc4ncn(Cc5cccc6ccccc56)c(=O)c34)C2)cc1 (configuration not stated)	66	
O=c1c2c3c(sc2ncn1Cc1cccc2ccccc12)CC(NCc1ccc(Cl)cc1)CC3 (configuration not stated)	64	
O=c1c2c3c(sc2ncn1Cc1ccccc1)CC(NCc1ccccc1Cl)CC3 (configuration not stated)	67	
O=c1c2c3c(sc2ncn1Cc1cccc2ccccc12)CC(NCCC1CCCCC1)CC3 (configuration not stated)	65	
COc1ccc(Cn2cnc3sc4c(c3c2=O)CCC(Nc2ccc(C)cc2)C4)c2ccccc12 (configuration not stated)	35	
COc1cccc(Cn2cnc3sc4c(c3c2=O)CCC(NCc2ccncc2)C4)c1 (configuration not stated)	59	
O=c1c2c3c(sc2ncn1Cc1cccc2ccccc12)CC(NCc1ccccc1F)CC3 (configuration not stated)	71	
COc1cccc(NC2CCc3c(sc4ncn(Cc5ccc(OC)c6ccccc56)c(=O)c34)C2)c1 (configuration not stated)	25	
COc1cccc(NC2CCc3c(sc4ncn(Cc5cccc6ccccc56)c(=O)c34)C2)c1 (configuration not stated)	46	
COc1ccc2ccccc2c1Cn1cnc2sc3c(c2c1=O)CCC(NCc1ccc(Cl)cc1)C3 (configuration not stated)	40	

Compound	inhibition [1] [%]	IC50 [2] [µM]
O=c1c2c3c(sc2ncn1Cc1ccc2ccccc2c1)CC(NCc1ccccc1Cl)CC3 (configuration not stated)	43	
COc1cccc(Cn2cnc3sc4c(c3c2=O)CCC(NCCc2cccnc2)C4)c1 (configuration not stated)	40	
COc1ccc(CNC2CCc3c(sc4ncn(Cc5ccccc5)c(=O)c34)C2)cn1 (configuration not stated)	48	
COc1ccc(Cn2cnc3sc4c(c3c2=O)CCC(NCc2cccc(F)c2)C4)c2ccccc12 (configuration not stated)	59	
COc1ccc(CNC2CCc3c(sc4ncn(Cc5ccccc5)c(=O)c34)C2)cc1 (configuration not stated)	45	
O=c1c2c3c(sc2ncn1Cc1ccccc1)CC(NCc1cncnc1)CC3 (configuration not stated)	18	
O=c1c2c3c(sc2ncn1Cc1ccc2ccccc2c1)CC(NCCN1CCCC1)CC3 (configuration not stated)	52	
O=c1c2c3c(sc2ncn1Cc1cccc2cccnc12)CC(NCCN1CCCC1)CC3 (configuration not stated)	29	
O=c1c2c3c(sc2ncn1Cc1cccc2ccccc12)CC(NCCN1CCCC1)CC3 (configuration not stated)	56	
COc1ccc(Cn2cnc3sc4c(c3c2=O)CCC(NCc2ccccc2Cl)C4)c2ccccc12 (configuration not stated)	65	
COc1cccc(CNC2CCc3c(sc4ncn(Cc5cccc6ccccc56)c(=O)c34)C2)c1 (configuration not stated)	59	
COc1ccc2ccccc2c1Cn1cnc2sc3c(c2c1=O)CCC(NCc1cncnc1)C3 (configuration not stated)	33	
COc1ccc2ccccc2c1Cn1cnc2sc3c(c2c1=O)CCC(Nc1cccc(C)c1)C3 (configuration not stated)	27	
CC(=O)NCCNC1CCc2c(sc3ncn(Cc4cccc5cccnc45)c(=O)c23)C1 (configuration not stated)	28	
COc1ccc(Cn2cnc3sc4c(c3c2=O)CCC(Nc2ccc3c(c2)OCO3)C4)c2ccccc12 (configuration not stated)	38	
COc1cccc(CNC2CCc3c(sc4ncn(Cc5ccccc5)c(=O)c34)C2)c1 (configuration not stated)	48	
COc1ccccc1Cn1cnc2sc3c(c2c1=O)CCC(NCc1ccncc1)C3 (configuration not stated)	64	
COc1cccc(Cn2cnc3sc4c(c3c2=O)CCC(NCC2CCCO2)C4)c1 (configuration not stated)	3	
COc1ccc(NC2CCc3c(sc4ncn(Cc5cccc6ccccc56)c(=O)c34)C2)cc1 (configuration not stated)	52	
COc1ccc(Cn2cnc3sc4c(c3c2=O)CCC(NCc2cccs2)C4)c2ccccc12 (configuration not stated)	71	
O=c1c2c3c(sc2ncn1Cc1cccc2cccnc12)CC(NCCN1CCOCC1)CC3 (configuration not stated)	53	
COc1ccc(Cn2cnc3sc4c(c3c2=O)CCC(NCCNC(C)=O)C4)c2ccccc12 (configuration not stated)	58	

Compound	inhibition [1] [%]	IC50 [2] [µM]
O=c1c2c3c(sc2ncn1Cc1cccc2cccnc12)CC(NCc1cncnc1)CC3 (configuration not stated)	75	
Cc1ccc(NC2CCc3c(sc4ncn(Cc5cccc6ccccc56)c(=O)c34)C2)cc1 (configuration not stated)	50	
COc1cccc(CNC2CCc3c(sc4ncn(Cc5cccc(OC)c5)c(=O)c34)C2)c1 (configuration not stated)	58	
O=c1c2c3c(sc2ncn1Cc1cccc(-c2ccccc2)c1)CC(Nc1ccc2c(c1)OCO2)CC3 (configuration not stated)	33	
COc1cccc(CNC2CCc3c(sc4ncn(Cc5c(OC)ccc6ccccc56)c(=O)c34)C2)c1 (configuration not stated)		1.9
O=c1c2c3c(sc2ncn1Cc1ccc2ccccc2c1)CC(NC1CCCC1)CC3 (configuration not stated)	63	
Cc1ccc(NC2CCc3c(sc4ncn(Cc5cccc(-c6ccccc6)c5)c(=O)c34)C2)cc1 (configuration not stated)	27	
O=c1c2c3c(sc2ncn1Cc1ccccc1)CC(NCc1ccccc1)CC3 (configuration not stated)	57	
COc1ccc(Cn2cnc3sc4c(c3c2=O)CCC(NCC2CCOC2)C4)c2ccccc12 (configuration not stated)	70	
Cc1cccc(NC2CCc3c(sc4ncn(Cc5cccc6cccnc56)c(=O)c34)C2)c1 (configuration not stated)	62	
COc1ccc2ccccc2c1Cn1cnc2sc3c(c2c1=O)CCC(Nc1ccc(F)cc1)C3 (configuration not stated)	44	
COCCNC1CCc2c(sc3ncn(Cc4cccc5cccnc45)c(=O)c23)C1 (configuration not stated)	41	
COc1ccc2ccccc2c1Cn1cnc2sc3c(c2c1=O)CCC(NC1CCc2ccccc21)C3 (configuration not stated)	59	
COc1ccccc1Cn1cnc2sc3c(c2c1=O)CCC(NCc1ccccn1)C3 (configuration not stated)	35	
O=c1c2c3c(sc2ncn1Cc1cccc2ccccc12)CC(Nc1ccc(F)cc1)CC3 (configuration not stated)	50	
COc1cccc(NC2CCc3c(sc4ncn(Cc5cccc(-c6ccccc6)c5)c(=O)c34)C2)c1 (configuration not stated)	30	
COc1ccccc1Cn1cnc2sc3c(c2c1=O)CCC(NCc1c(C)nn(C)c1C)C3 (configuration not stated)	37	
O=c1c2c3c(sc2ncn1Cc1ccccc1)CC(NCCc1cccnc1)CC3 (configuration not stated)	27	
COc1ccccc1NC1CCc2c(sc3ncn(Cc4cccc5cccnc45)c(=O)c23)C1 (configuration not stated)	69	
O=c1c2c3c(sc2ncn1Cc1cccc2cccnc12)CC(NC1CCCC1)CC3 (configuration not stated)	30	
O=c1c2c3c(sc2ncn1Cc1cccc2ccccc12)CC(NCc1cccs1)CC3 (configuration not stated)	54	
COc1ccccc1Cn1cnc2sc3c(c2c1=O)CCC(NCCc1cccnc1)C3 (configuration not stated)	38	

Compound	inhibition [1] [%]	IC50 [2] [µM]
COc1ccccc1CCNC1CCc2c(sc3ncn(Cc4cccc5cccnc45)c(=O)c23)C1 (configuration not stated)	63	
COc1ccccc1NC1CCc2c(sc3ncn(Cc4c(OC)ccc5ccccc45)c(=O)c23)C1 (configuration not stated)	29	
COc1ccc(Cn2cnc3sc4c(c3c2=O)CCC(Nc2ccc(F)cc2)C4)c2ccccc12 (configuration not stated)	56	
COc1cccc(Cn2cnc3sc4c(c3c2=O)CCC(NCc2ccccc2Cl)C4)c1 (configuration not stated)	68	
COc1ccc2ccccc2c1Cn1cnc2sc3c(c2c1=O)CCC(NC1CCCc2ccccc21)C3 (configuration not stated)	34	
COc1ccccc1CNC1CCc2c(sc3ncn(Cc4ccccc4)c(=O)c23)C1 (configuration not stated)	46	
COc1ccccc1CCNC1CCc2c(sc3ncn(Cc4ccc(OC)c5ccccc45)c(=O)c23)C1 (configuration not stated)	69	
COc1ccccc1Cn1cnc2sc3c(c2c1=O)CCC(NCCc1ccncc1)C3 (configuration not stated)	26	
O=c1c2c3c(sc2ncn1Cc1cccc2cccnc12)CC(NC1CCOCC1)CC3 (configuration not stated)	51	
COc1ccc2ccccc2c1Cn1cnc2sc(CCN(C)C)c(C)c2c1=O	30	
O=c1c2c3c(sc2ncn1Cc1cccc(-c2ccccc2)c1)CC(NCc1ccccc1Cl)CC3 (configuration not stated)	39	
O=c1c2c3c(sc2ncn1Cc1ccc2ccccc2c1)CC(NCc1ccccc1F)CC3 (configuration not stated)	51	
O=c1c2c3c(sc2ncn1Cc1cccc2cccnc12)CC(Nc1ccc2c(c1)OCO2)CC3 (configuration not stated)	76	
O=c1c2c3c(sc2ncn1Cc1ccc2ccccc2c1)CC(NCC1CCOC1)CC3 (configuration not stated)	58	
COc1cccc(CNC2CCc3c(sc4ncn(Cc5ccc6ccccc6c5)c(=O)c34)C2)c1 (configuration not stated)	51	
COc1ccccc1CCNC1CCc2c(sc3ncn(Cc4cccc(-c5ccccc5)c4)c(=O)c23)C1 (configuration not stated)	65	
COc1cccc(Cn2cnc3sc4c(c3c2=O)CCC(NCc2ccc(OC)nc2)C4)c1 (configuration not stated)	28	
COc1ccccc1CCNC1CCc2c(sc3ncn(Cc4ccc5ccccc5c4)c(=O)c23)C1 (configuration not stated)	67	
COc1ccccc1CNC1CCc2c(sc3ncn(Cc4cccc5ccccc45)c(=O)c23)C1 (configuration not stated)	60	
